# Source: PubChem BioAssay
# Sampled rows, rich in hits. Any-hit rate of the full collection: about 2.6%.
# MITF act: increases MITF-driven TRPM1 promoter luciferase signal; SK-MEL-5 TRPM1-promoter luciferase, 24 h; % of positive control, neutral wells = 0; activation, % at 12.5 µM; hit rate 0.75% among 300,000; AID 588334;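 active means mean activation of at least 80% with every replicate also reaching 80%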
# esBAF inh: SWI/SNF esBAF complex inhibition. mouse ES cells, Bmi1-luciferase knock-in reporter, 24 h; 100% = twice the neutral-well signal. reporter increase, % at 12.5 µM. hit rate 2% among 350,000; in the data active means activation above about 40%;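 further: a rise in the Bmi1 reporter signal indicates esBAF inhibition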
# Wnt bcat act: activators of Wnt/beta-catenin signaling. activation, % at 9.35 µM. AID 743398. Wnt/beta-catenin reporter cell assay, activator, plate reader. hit rate 1.2% among 300,000; in the data active means activation above about 30%, passing the limit was not always enough
# XiGFP reactiv: reactivates the inactive X chromosome in mouse fibroblasts. XiGFP mouse fibroblasts, % GFP-positive cells imaging, 3 d; cells co-treated with 5-aza-dC sensitizer; scaled so ellipticine positive control = 100%. activation, % at 7.58 µM. hit rate 0.055% among 360,000;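 active means mean normalized replicate activation at least 10% and every replicate at or above 10%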
#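 System: SV40-immortalized XiGFP fibroblast cells, line 68-5-11 / Incubation: 3-day compound exposure, then 15 min fixation at room temperature / Compound: single concentration per compound, delivered by pin transfer / Buffer or medium: DMEM plus 5-aza-dC sensitizer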
# Vif inh: blocks HIV Vif function | hit rate 0.35% among 340,000 | inhibition, % at 7.49 µM | AID 602346 | HEK293T cells, Vif self-association by quenched fluorescence, imaging, 24 h; in the data active means inhibition above about 50%, passing the limit was not always enough
# Numbers stand for hits; . = inactive; ? = inconclusive; / = no result given; ! = repeats disagree.
SMILES,MITF act,esBAF inh,Wnt bcat act,XiGFP reactiv,Vif inh
COc1ccc2c3c(n(C)c2c1)[C@@H](CO)N(C(=O)NC(C)C)CC31CCN(C(C)=O)CC1,/,/,/,.,/
O=C(C[C@@H]1C=C[C@H](NC(=O)C2CCOCC2)[C@H](CO)O1)Nc1ccccc1,/,/,/,.,/
Cc1noc(C)c1S(=O)(=O)Nc1ccc2c(c1)CC(=O)N([C@H](C)CO)C[C@@H](C)[C@H](CN(C)C(=O)Nc1ccc(F)cc1)O2,/,.,/,.,/
c1ccc(-c2csc(Nc3ccc4c(c3)OCCO4)n2)cc1,.,.,45.9,/,/
CCC(C)c1ccccc1N1CC(C(=O)NCCC2=CCCCC2)CC1=O (stereo not drawn),.,.,.,.,.
CO[C@H]1CN(C)C(=O)c2ccc(NS(=O)(=O)c3ccccc3)cc2OC[C@@H](C)N(C)C[C@H]1C,/,.,/,.,/
C[C@H]1CCCCO[C@@H](CN(C)Cc2ccncc2)[C@@H](C)CN([C@@H](C)CO)C(=O)c2cc(NC(=O)Nc3ccc4c(c3)OCO4)ccc2O1,/,80.0,/,.,/
CCCN1C[C@@H](C)[C@H](OC)CN(C)C(=O)c2ccc(NC(=O)c3ccccn3)cc2OC[C@H]1C,/,.,/,/,/
C[C@H](NC(=O)N(C)C[C@@H]1OCc2ccccc2-c2c(n(C)c3ccccc23)C(=O)N([C@H](C)CO)C[C@@H]1C)c1ccccc1,/,.,/,.,/
C[C@@H]1CCCCO[C@@H](CN(C)C(=O)C2CCCCC2)[C@@H](C)CN([C@@H](C)CO)C(=O)c2cc(NC(=O)CCC(F)(F)F)ccc2O1,/,.,/,.,/
COc1ccc(-c2cc(=O)c3c(O)cc(O)cc3o2)cc1,112,.,64,.,.
CO[C@H]1CN(C)C(=O)c2cc(NS(C)(=O)=O)ccc2OC[C@H](C)N(C(=O)C2CCOCC2)C[C@H]1C,/,.,/,.,/
COc1ccc(NC(=O)CCCc2ccccc2)cc1OC,/,65,.,.,.
COCC(=O)N1C[C@@H](C)[C@H](OC)CN(C)C(=O)c2cc(NC(=O)c3ccc(F)cc3)ccc2OC[C@H]1C,/,.,/,.,/
c1ccc2cc(OCc3nc4ccccc4[nH]3)ccc2c1,.,51,/,/,.
Cc1ccc(C(=O)N/C(N)=N/c2nc3ccccc3o2)cc1,.,43,/,/,.
CCC(=O)Nc1ccc(OCc2nc3ccccc3s2)cc1,.,/,41,.,.
O=C(NCCc1ccc(F)cc1)Nc1ccc2c(c1)OCO2,.,/,48,.,.
Nc1ccc(-c2nc3ccccc3s2)cn1,.,.,38.3,.,.
CC(C)C#Cc1ccc([C@H]2[C@H]3CN(S(=O)(=O)Cc4ccccc4)CCCCN3[C@H]2CO)cc1,/,/,/,.,/
CCCNC(=O)C[C@@H]1C[C@@H]2c3cc(NC(=O)C4CCC4)ccc3O[C@@H]2[C@@H](CO)O1,/,.,/,.,/
Cc1ccc(NC(=O)N2CCc3ccccc3C2)cc1C,95,61,?,.,.
C[C@H]1CCCCO[C@H](CN(C)S(C)(=O)=O)[C@@H](C)CN([C@@H](C)CO)C(=O)c2cc(N(C)C)ccc2O1,/,.,/,.,/
CCc1nonc1NC(=O)c1oc2cc(C)c(Cl)cc2c1C,.,.,.,.,.
Cc1ccc(CNC(=O)CCn2cc(-c3ccc(C)cc3)nc2-c2ccncc2)cc1,.,.,.,.,.
SMILES,MITF act,esBAF inh,Wnt bcat act,XiGFP reactiv,Vif inh
Cc1cccc(/C=C(\C(=O)C(=O)O)c2ccc3ccccc3n2)c1,.,50,.,.,.
N#CCC(=O)Nc1ccc(C(=O)NNC(=S)NC2CCCCC2)cc1,/,.,.,.,124
COc1ccc(NC(=O)N(C)C[C@@H]2OCCCC[C@@H](C)Oc3ccc(NC(=O)NC4CCCCC4)cc3C(=O)N([C@H](C)CO)C[C@H]2C)cc1,/,.,/,.,/
COc1ccc(-c2coc3cc(OC4OC(CO)C(O)C(O)C4O)ccc3c2=O)cc1 (stereo not drawn),.,.,41.1,.,.
CCOC(=O)c1cnn2c(C)cc(-c3ccc(F)cc3)nc12,90.6,.,/,/,.
O=C(C=Cc1cccc(O)c1)c1ccccc1O,.,?,.,.,.
C[C@]12CC[C@H]3C(=CCc4cc(O)ccc43)[C@@H]1CCC2=O,.,31!,.,.,.
Cc1nn(-c2nc3ccccc3[nH]2)c(N)c1-c1ccc(Cl)cc1,.,61.2,.,/,/
COc1cccc(NC(=O)Nc2ccc3c(c2)nnn3C)c1,107,48,.,/,.
CC(=O)c1ccc(OCc2cc(C(=O)N(C)Cc3nc4c(C)cccc4[nH]3)no2)cc1,.,.,.,.,.
CC(C)CC#Cc1ccc2c(c1)O[C@@H](CN(C)C(=O)C1CCC1)[C@H](C)CN([C@@H](C)CO)S2(=O)=O,/,.,/,.,/
COc1ccc(OCc2nc3ccccc3[nH]2)cc1,.,.,/,/,.
